Assay results reported in ChEMBL document CHEMBL4028892, “Discovery of a 1-Methyl-3,4-dihydronaphthalene-Based Sphingosine-1-Phosphate (S1P) Receptor Agonist Ceralifimod (ONO-4641). A S1P1 and S1P5 Selective Agonist for the Treatment of Autoimmune Diseases” (J Med Chem, 2017).

Experiments:
[1] = Cmax in bovine type 2 collagen-induced Lewis rat arthritis model at 0.1 mg/kg, po qd administered up to 27 days; format: ADME, organism-based; set-up: dose 0.1 mg/kg, route oral; settings: in vivo
[2] = Volume of distribution at steady state in cynomolgus monkey at 0.1 mg/kg, iv by LC-MS/MS analysis; format: ADME, organism-based, Macaca fascicularis; settings: in vivo, read-out: Vdss
Procedure, shortened: (§1)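 Single intravenous or oral dose of 0.1 mg/kg to male Crl:CD(SD) rats and to monkeys. Values are means of three animals with SD.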

Mus musculus = test: Decrease in peripheral lymphocyte levels in po dosed BALB/c mouse at 24 hrs by automated hematology analyzer; format: functional
Procedure, shortened: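 Compound given orally to 6-week-old male BALB/c mice. At 4 or 24 h, blood was taken from the abdominal aorta under ether anaesthesia and lymphocytes counted on an automated haematology analyser. Counts expressed as % of the vehicle-group mean; ED50 is the dose lowering counts to 50%. One experiment, five mice.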

[3] = target: Sphingosine 1-phosphate receptor 1 (Rattus norvegicus, UniProt P48303); test: Agonist activity at rat S1P1 receptor assessed as inhibition of forskolin-stimulated cAMP accumulation after 30 mins by ELISA; format: functional
[4] = target: T1, Sphingosine 1-phosphate receptor 1 (Homo sapiens, UniProt P21453); test: Downregulation of human S1P1 receptor expressed in CHO-K1 cell membranes assessed as concentration required to induce downregulation of receptor by 90% by flow cytometric method; format: cell-based
[5] = AUC (infinity) in Crl:CD(SD) rat at 0.1 mg/kg, po by LC-MS/MS analysis; format: ADME, organism-based; set-up: dose 0.1 mg/kg, time infinity, route oral; settings: in vivo; procedure, shortened: as §1
[6] = Total clearance in cynomolgus monkey at 0.1 mg/kg, iv by LC-MS/MS analysis; format: ADME, organism-based, Macaca fascicularis; settings: in vivo; procedure, shortened: as §1
[7] = target: Sphingosine 1-phosphate receptor 2 (Homo sapiens, UniProt O95136); test: Displacement of [33P]-S1P from human S1P2 receptor expressed in CHO-K1 cells after 60 mins by scintillation counting method; format: cell-based
[8] = Volume of distribution at steady state in Crl:CD(SD) rat at 0.1 mg/kg, iv by LC-MS/MS analysis; format: ADME, organism-based; settings: in vivo, read-out: Vdss; procedure, shortened: as §1
Cynomolgus monkey = test: Toxicity in unrestrained conscious cynomolgus monkey assessed as decrease in heart rate at 100 mg/kg, po administered as single dose measured at 4 hrs relative to control; format: organism-based, Macaca fascicularis; set-up: scale not given: the % may be the effect or the level left; settings: in vivo
Procedure, shortened: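 Single oral dose of 1, 10 or 100 mg/kg to unrestrained conscious monkeys. Heart rate was followed from 4 to 24 h after dosing and its decrease expressed against the pretreatment value. Plasma concentration was sampled at 4 and 24 h.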

[9] = target: T1, Sphingosine 1-phosphate receptor 1; test: Displacement of [33P]-S1P from human S1P1 receptor expressed in CHO-K1 cells after 60 mins by scintillation counting method; format: cell-based
[10] = target: T1, Sphingosine 1-phosphate receptor 1; test: Agonist activity at human S1P1 receptor expressed in CHO-K1 cells assessed as inhibition of forskolin-stimulated cAMP accumulation after 30 mins by ELISA; format: functional, cell-based
[11] = Cmax in bovine type 2 collagen-induced Lewis rat arthritis model at 0.03 mg/kg, po qd administered up to 27 days; format: ADME, organism-based; set-up: dose 0.03 mg/kg, route oral; settings: in vivo

T1 sequence (P21453 whole entry): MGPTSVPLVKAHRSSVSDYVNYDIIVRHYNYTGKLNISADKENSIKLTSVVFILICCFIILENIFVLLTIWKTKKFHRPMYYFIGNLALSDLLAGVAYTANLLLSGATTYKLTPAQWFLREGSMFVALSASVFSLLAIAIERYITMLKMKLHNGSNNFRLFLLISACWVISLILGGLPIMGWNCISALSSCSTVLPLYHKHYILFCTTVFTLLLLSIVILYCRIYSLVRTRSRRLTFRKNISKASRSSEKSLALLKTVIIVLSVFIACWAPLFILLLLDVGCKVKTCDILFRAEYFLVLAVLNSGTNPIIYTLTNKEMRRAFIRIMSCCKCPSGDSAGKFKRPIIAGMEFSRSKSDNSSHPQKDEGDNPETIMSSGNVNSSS
Chain of Sphingosine 1-phosphate receptor 1 (Rattus norvegicus, UniProt P48303) (P48303 whole entry): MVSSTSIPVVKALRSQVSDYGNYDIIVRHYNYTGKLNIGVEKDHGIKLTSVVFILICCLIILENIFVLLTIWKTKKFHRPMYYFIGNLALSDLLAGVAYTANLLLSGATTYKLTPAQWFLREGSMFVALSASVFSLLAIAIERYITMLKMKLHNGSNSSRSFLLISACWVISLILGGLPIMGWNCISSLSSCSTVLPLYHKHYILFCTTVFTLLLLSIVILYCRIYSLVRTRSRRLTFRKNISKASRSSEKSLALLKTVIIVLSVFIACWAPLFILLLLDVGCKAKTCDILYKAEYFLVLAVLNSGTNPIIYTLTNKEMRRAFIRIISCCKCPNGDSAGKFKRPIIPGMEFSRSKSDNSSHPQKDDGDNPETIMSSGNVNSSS
Chain of Sphingosine 1-phosphate receptor 2 (O95136 whole entry): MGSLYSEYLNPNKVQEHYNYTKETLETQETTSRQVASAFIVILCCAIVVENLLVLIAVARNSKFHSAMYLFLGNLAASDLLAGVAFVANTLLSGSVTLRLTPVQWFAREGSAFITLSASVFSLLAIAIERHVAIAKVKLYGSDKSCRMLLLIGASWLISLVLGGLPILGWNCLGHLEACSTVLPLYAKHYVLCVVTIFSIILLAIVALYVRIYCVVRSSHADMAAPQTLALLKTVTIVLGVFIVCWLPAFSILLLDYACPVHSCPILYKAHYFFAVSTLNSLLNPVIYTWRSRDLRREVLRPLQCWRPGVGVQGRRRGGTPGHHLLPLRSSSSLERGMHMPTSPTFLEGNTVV

Cmax [1]: 21.5 nM
Vd [2]: 2.66 L/kg
EC50 [3]: 0.0286 nM
Activity [4]: 25 nM
AUC(0-inf) [5]: 229 ng·h/mL
clearance [6]: 1.06 mL/min/kg
Ki [7]: > 5450 nM
Vd [8]: 7.15 L/kg
Ki [9]: 0.626 nM
EC50 [10]: 0.027 nM
Cmax [11]: 5.76 nM
SMILES: CCCc1ccc(COc2ccc3c(c2)CCC(CN2CC(C(=O)O)C2)=C3C)c(OC)c1
ED50 (Mus musculus): 0.029 mg/kg
Activity (Cynomolgus monkey): 19%
